The structures appear in SMILES notation. The source made the active and inactive calls.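 Rule for the calls: active = IC50 at or below 10 µM; inactive = the rest.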

Experimental findings from PubChem BioAssay AID488830 (Molecular Libraries Program, Specialized Chemistry Center, …, 2010) are described below.

This assay deals with HeLa UbG76V-GFP reporter turnover, GFP imaging. The assay is described as follows: blockers of UbG76V-GFP proteasomal turnover – imaging, human cell line, second optimization round, SAR follow-up (AID 488830). In outline:
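test system = UbG76V-GFP reporter HeLa cells | probe or stimulus = 4 µM MG132 reporter-loading pre-treatment | timing = 1 h MG132, 70–170 min compound chase | technique = GFP fluorescence imaging, mean per-cell intensity over ~500 cells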
A word on the IC50: it is the concentration that inhibits the measured activity by half. As to `Clc1ccc(CNc2nc(Cl)nc3ccccc23)cc1`, the IC50 is 14 µM (inactive).
As for `O=C1C(C=NCC2CCCO2)=C(O)c2ccccc21` (stereo unspecified), the figure is > 25 µM (inactive); as for `Fc1ccc2c(NCc3ccccc3)nc(NCc3ccccc3)nc2c1`, 6.1 µM.
With `O=S(=O)(NC1CCCCC1)c1ccc(Br)cc1` the figure was > 30 µM (inactive); with `Fc1ccc(CNc2nc(Nc3cccc(Cl)c3)nc3ccccc23)cc1`, 5.7 µM.
On to `Fc1ccccc1CNc1nc(Nc2cccc(Cl)c2)nc2ccccc12`, for which the IC50 was 7.8 µM.
With `Cc1c(Cl)cccc1Nc1nc(NCc2ccccc2)c2ccccc2n1` the figure was 5.5 µM.
As for `Clc1cccc(Nc2nc(NCc3ccccc3Br)c3ccccc3n2)c1`, the figure is 12 µM (inactive); as for `Clc1ccc(CNc2nc(Nc3cccc(Cl)c3)nc3ccccc23)cc1`, 7.6 µM; as for `COc1ccc(CNc2nc(Cl)nc3ccccc23)cc1`, 18 µM (inactive).
In the case of `COc1ccc(Cl)cc1Nc1nc(NCc2ccccc2)c2ccccc2n1`, the IC50 is 16 µM (inactive).
With `Clc1nc(NCc2ccccc2Br)c2ccccc2n1` the figure was 13 µM (inactive); with `CC(C)n1c2ccccc2c2nnc(SCC(=O)OCN3C(=O)c4ccccc4C3=O)nc21`, 20 µM (inactive).
As for `Cc1ccc(F)cc1Nc1nc(NCc2ccccc2)c2ccccc2n1`, the figure is 5 µM.
Take `Cc1c(F)cccc1Nc1nc(NCc2ccccc2)c2ccccc2n1`: the IC50 was 3.7 µM.
In the case of `c1ccc(CNc2nc(N3CCCc4ccccc43)nc3ccccc23)cc1`, the IC50 was 10 µM (inactive).
Consider `Cc1ccc(Nc2nc(Nc3cccc(Cl)c3)nc3ccccc23)cc1`, for which the IC50 is > 30 µM (inactive).
With `CC(C)Sc1oc(-c2ccco2)nc1S(=O)(=O)c1ccc(F)cc1` the figure was 28 µM (inactive); with `COc1cccc(CNc2nc(Nc3cccc(Cl)c3)nc3ccccc23)c1`, 9.9 µM; with `Clc1nc(NCc2ccc(Br)cc2)c2ccccc2n1`, 15 µM (inactive).
As to `CC1(C)N(O)CC(c2cccs2)=[N+]1[O-]`, the IC50 is > 25 µM (inactive).
For `Clc1cccc(Nc2nc(NCc3ccc(Br)cc3)c3ccccc3n2)c1`, the IC50 was 10 µM (inactive).
With `O=[N+]([O-])c1cccc(Nc2nc(NCc3ccccc3)c3ccccc3n2)c1` the figure was 19 µM (inactive); with `Cc1ccc(Nc2nc(NCc3ccccc3)c3ccccc3n2)cc1F`, 5.2 µM.
With `COc1cc2nc(NCc3ccccc3)nc(NCc3ccccc3)c2cc1OC` the figure was 8.8 µM; with `Clc1ccc2nc(NCc3ccccc3)nc(NCc3ccccc3)c2c1`, 6.6 µM.
As for `Clc1cccc(Nc2nc(NCc3cccc(Br)c3)c3ccccc3n2)c1`, the concentration for half-maximal inhibition (IC50) is 9.9 µM.
As for `Brc1ccc2c(NCc3ccccc3)nc(NCc3ccccc3)nc2c1`, the figure is 10 µM (inactive).
As for `Cc1ccc(CNc2nc(Nc3cccc(Cl)c3)nc3ccccc23)cc1`, the figure is 12 µM (inactive).
For the compound `COc1c(Cl)cccc1Nc1nc(NCc2ccccc2)c2ccccc2n1`, the IC50 was 6.3 µM.
As for `Brc1cccc2c(NCc3ccccc3)nc(NCc3ccccc3)nc12`, the figure is > 30 µM (inactive).
With `Cc1cccc(CNc2nc(Nc3cccc(Cl)c3)nc3ccccc23)c1` the figure was 9.7 µM; with `c1ccc(CNc2nc(N3CCOc4ccccc43)nc3ccccc23)cc1`, 7 µM.
As for `N#Cc1ccc2c(NCc3ccccc3)nc(NCc3ccccc3)nc2c1`, the figure is 21 µM (inactive).
In the case of `Clc1cccc(CNc2nc(Cl)nc3ccccc23)c1`, the IC50 was 18 µM (inactive).
With `Clc1ccc(Nc2nc(Nc3cccc(Cl)c3)nc3ccccc23)cc1` the figure was 21 µM (inactive); with `Cc1ccc(C2=[N+]([O-])C3(CCCCC/C3=N\O)N(O)C2(C)C)o1` (stereo unspecified), > 25 µM (inactive).
As for `Fc1ccc(CNc2nc(Cl)nc3ccccc23)cc1`, the figure is 21 µM (inactive); as for `COc1c(F)cccc1Nc1nc(NCc2ccccc2)c2ccccc2n1`, 12 µM (inactive); as for `Cc1ccc(CNc2nc(Cl)nc3ccccc23)cc1`, > 25 µM (inactive).
As for `CN1CCN(S(=O)(=O)c2ccc(NC(=O)c3cccc(S(=O)(=O)N4CCCC4)c3)cc2)CC1`, the figure is > 25 µM (inactive); as for `COc1ccc(F)cc1Nc1nc(NCc2ccccc2)c2ccccc2n1`, 9.3 µM; as for `CCOC(=O)NC(NC(=O)OCC)C(=O)c1ccc(F)cc1`, > 25 µM (inactive).
For `Fc1ccccc1CNc1nc(Cl)nc2ccccc12`, the IC50 was 15 µM (inactive).
With `COc1ccc2nc(NCc3ccccc3)nc(NCc3ccccc3)c2c1` the figure was 8.6 µM; with `Clc1nc(NCc2cccc(Br)c2)c2ccccc2n1`, 19 µM (inactive); with `COc1ccc(Nc2nc(NCc3ccccc3)c3ccccc3n2)cc1F`, 4.7 µM.
Turning to `Fc1cccc2c(NCc3ccccc3)nc(NCc3ccccc3)nc12`, the IC50 is 18 µM (inactive).
With `COc1ccccc1CNc1nc(Cl)nc2ccccc12` the figure was 19 µM (inactive); with `Fc1ccccc1-c1nc(NCc2ccccc2)c2ccccc2n1`, 8 µM; with `COc1ccc(Nc2nc(Nc3cccc(Cl)c3)nc3ccccc23)cc1`, 13 µM (inactive).
With `CC(=O)Nc1ccc(NC(=O)c2ccccc2F)cc1` the figure was > 25 µM (inactive).
Turning to `Clc1cccc(Nc2nc(NCc3ccccc3Cl)c3ccccc3n2)c1`, the IC50 is 18 µM (inactive).
Take `Fc1ccc2nc(NCc3ccccc3)nc(NCc3ccccc3)c2c1`: the IC50 was 8.2 µM.
For the compound `Fc1cccc(CNc2nc(Cl)nc3ccccc23)c1`, the IC50 is 20 µM (inactive).
With `COc1ccc(Nc2nc(Nc3ccc(OC)cc3)c3ccccc3n2)cc1` the figure was 23 µM (inactive).
With `Cc1cc(F)cc(Nc2nc(NCc3ccccc3)c3ccccc3n2)c1`, the IC50 was 5.4 µM.
As for `Clc1cccc2nc(NCc3ccccc3)nc(NCc3ccccc3)c12`, the figure is 16 µM (inactive).
As for `FC(F)(F)c1cccc(Nc2nc(NCc3ccccc3)c3ccccc3n2)c1`, the figure is 21 µM (inactive); as for `Cc1ccc(Nc2nc(Nc3ccc(C)cc3)c3ccccc3n2)cc1`, 21 µM (inactive).
As for `c1ccc(Nc2nc(Nc3ccccc3)c3ccccc3n2)cc1`, the figure is 7.2 µM; as for `Clc1cccc(Nc2nc(Nc3ccccc3)c3ccccc3n2)c1`, 12 µM (inactive).
Consider `c1ccc(CNc2nc(N3CCc4ccccc43)nc3ccccc23)cc1`, for which the IC50 is 11 µM (inactive).
As for `Fc1cccc2nc(NCc3ccccc3)nc(NCc3ccccc3)c12`, the figure is 13 µM (inactive); as for `COc1ccc(CNc2nc(Nc3cccc(Cl)c3)nc3ccccc23)cc1`, 11 µM (inactive); as for `Cc1ccc2c(NCc3ccccc3)nc(NCc3ccccc3)nc2c1`, 6.1 µM.
As for `Clc1ccc2c(NCc3ccccc3)nc(NCc3ccccc3)nc2c1`, the figure is 6.3 µM; as for `Cc1ccc(Cl)cc1Nc1nc(NCc2ccccc2)c2ccccc2n1`, 7 µM; as for `O=C(C1CCCN(S(=O)(=O)c2cnc[nH]2)C1)N(CCc1ccccc1)Cc1ccccc1` (stereo unspecified), 12 µM (inactive).
For the compound `COc1ccccc1CNc1nc(Nc2cccc(Cl)c2)nc2ccccc12`, the IC50 was 11 µM (inactive).
With `CC(C)(C)NC(=O)Nc1ccc2nccnc2c1` the figure was > 25 µM (inactive).
As for `Cc1cccc(CNc2nc(Cl)nc3ccccc23)c1`, the figure is 22 µM (inactive); as for `c1ccc(CNc2nc(N3CCNc4ccccc43)nc3ccccc23)cc1`, 6.3 µM.
With `O=C(NCc1ccco1)c1cc(S(=O)(=O)N2CCOCC2)ccc1Cl` the figure was > 25 µM (inactive); with `Clc1cccc(CNc2nc(Nc3cccc(Cl)c3)nc3ccccc23)c1`, 15 µM (inactive); with `COc1cccc2c(NCc3ccccc3)nc(NCc3ccccc3)nc12`, 10 µM (inactive).
Turning to `Cc1ccccc1CNc1nc(Cl)nc2ccccc12`, the IC50 was > 25 µM (inactive).
Regarding `Clc1nc(NCc2ccccc2Cl)c2ccccc2n1`, the IC50 is 11 µM (inactive).
With `FC(F)(F)c1ccc2c(NCc3ccccc3)nc(NCc3ccccc3)nc2c1` the figure was 19 µM (inactive); with `Fc1cccc(CNc2nc(Nc3cccc(Cl)c3)nc3ccccc23)c1`, 6.3 µM.
With `COc1cccc(CNc2nc(Cl)nc3ccccc23)c1` the figure was 13 µM (inactive).
